A selection: hits, their analogues and other compounds. The true share with any hit is near 1.8%.
CHRM5 antagonist: blocks acetylcholine activation of human M5 receptor; P08912; CHO-hM5 cells, Fluo-8 calcium fluorescence, ACh EC80; inhibition, % at 3 µM; actives 0.59% (n = 360,000);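 active means inhibition above a per-plate cutoff, the mean of that plate's test compounds plus 3 SD, cut at about 27% in these data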
Target sequence (P08912 whole entry, looked up): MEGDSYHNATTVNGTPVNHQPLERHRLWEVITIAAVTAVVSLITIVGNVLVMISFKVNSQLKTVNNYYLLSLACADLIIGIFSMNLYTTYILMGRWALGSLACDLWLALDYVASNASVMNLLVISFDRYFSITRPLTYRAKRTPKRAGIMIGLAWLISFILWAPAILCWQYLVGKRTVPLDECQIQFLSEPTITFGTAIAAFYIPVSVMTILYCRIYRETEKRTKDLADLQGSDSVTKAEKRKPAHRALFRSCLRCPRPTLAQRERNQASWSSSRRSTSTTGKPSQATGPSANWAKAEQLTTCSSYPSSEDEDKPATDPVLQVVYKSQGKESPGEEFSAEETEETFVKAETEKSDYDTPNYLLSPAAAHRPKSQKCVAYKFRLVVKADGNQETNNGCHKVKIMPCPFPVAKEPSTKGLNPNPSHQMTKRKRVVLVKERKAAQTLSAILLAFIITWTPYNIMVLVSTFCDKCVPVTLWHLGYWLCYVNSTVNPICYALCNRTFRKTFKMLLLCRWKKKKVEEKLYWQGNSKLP
CHRM5 agonist: CHRM5 agonism in calcium assay; activation, % at 3 µM; CHO-K1 hM5 cells, Fluo-8 calcium fluorescence; 0% DMSO wells, 100% maximal acetylcholine response; actives 0.19% (n = 360,000); AID 624037; P08912;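 active means activation above the run's mean over test compounds plus 3 SD, cut at about 23% in these data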;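 further: signal is peak over basal fluorescence ratio across the kinetic read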
M4 ag: CHRM4 agonism in calcium assay. actives 0.14% (n = 360,000). AID 624127. P08173. activation, % at 3 µM. CHO-K1 hM4/Gqi5, Fluo-8 calcium fluorescence; vehicle 0%, full acetylcholine response 100%;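 active means activation above the run mean over all test wells plus 3 SD, cut at about 32% in these data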;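 further: peak over basal fluorescence ratio per well then scaled between controls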
M4 PAM: positive allosteric modulators of human muscarinic M4 receptor; P08173; CHO-K1 hM4/Gqi5, Fluo-8 calcium fluorescence, ACh EC20; 0% = ACh EC20, 100% = maximal ACh; activation, % at 3 µM; actives 0.4% (n = 360,000);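 active means activation above its plate's cutoff, the mean activation of sample wells plus 3 SD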
M4 antag: CHRM4 antagonism in calcium assay | P08173 | inhibition, % at 3 µM | actives 0.73% (n = 360,000) | CHO-hM4 cells, ACh EC80, Fluo-8 calcium fluorescence;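 active means inhibition above its plate's cutoff, the mean inhibition of sample wells plus 3 SD, cut at about 27% in these data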
CHRM5 PAM: CHRM5 positive allosteric modulation. P08912. CHO-K1 hM5, Fluo-8 calcium, ACh EC20 PAM; 0% = ACh EC20, 100% = ACh EC100. activation, % at 3 µM. actives 0.3% (n = 360,000);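 active means activation above the run cutoff, the mean activation of all test compounds plus 3 SD, cut at about 18% in these data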
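Replicates: One well per compound, no replicates | System: Human M5 receptor in CHO-K1 cells | Benchmarks: Low control EC20 acetylcholine (0%), high control EC100 acetylcholine (100%) | Probe or stimulus: Acetylcholine, EC20 level | Times: Fluo-8 loading 80 min at 37 °C plus 30 min room temperature | Signal: Intracellular calcium via Fluo-8 fluorescence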
Large screens that a line does not name were inactive.

COc1ccccc1N1CCN(S(=O)(=O)c2ccc3c(c2)oc(=O)n3C)CC1	CHRM5 antagonist 27
COc1ccc(S(=O)(=O)N(CC(=O)NCCC(C)C)c2ccccc2)cc1OC	M4 PAM 25.2
COc1ccccc1N(CC(=O)NCCSCc1cccc(C)c1)S(=O)(=O)c1ccccc1	none
Cc1cc(C)nc(SCc2cc(=O)c(OC(=O)c3ccc(S(=O)(=O)N4CCCC4)cc3)co2)n1	none
Cc1cc(C)nc(/N=C(\N)Nc2ccc(OCc3ccccc3)cc2)n1	CHRM5 antagonist 96, CHRM5 agonist 63, M4 ag 111, M4 antag 98
COc1ccc(Nc2nc(N3CCCC3)c3ccccc3n2)cc1	none
CN1CCN(CCCN2c3ccccc3Sc3ccc(Cl)cc32)CC1	none
CCc1ccc(C2CC(c3ccccc3)Nc3nc(N)nn32)cc1 (centres undefined)	none
CCc1nc(Nc2ccccc2F)c2oc3ccccc3c2n1	none
Cc1ccccc1CS(=O)(=O)c1ncc(Cl)c(C(=O)Nc2ccc(F)cc2)n1	M4 antag 29
Cc1sc2ncnc(N3CCC(C(=O)Nc4ccc(Cl)cc4Cl)CC3)c2c1C	M4 PAM 38
O=C(NC(NNc1ccc([N+](=O)[O-])cc1)(C(F)(F)F)C(F)(F)F)c1ccccc1Cl	none
COc1ccc(C2Oc3ccccc3N2C(C)=O)cc1 (centres undefined)	M4 antag 31
CC1(C)CC(NS(=O)(=O)c2ccc3ccccc3c2)CC(C)(C)N1	CHRM5 PAM 18
COCCCNC(=O)C1c2ccccc2Oc2ccccc21	none
c1ccc(C2=NNC(c3ccco3)=Nc3ccccc32)cc1	none
O=C(CSc1nc(N2CCOCC2)nc(N2CCOCC2)n1)Nc1ccc([N+](=O)[O-])cc1	CHRM5 PAM 22
CCc1nc2ccc(C(=O)Nc3cccc(OCC(=O)N(C)C)c3)cn2c1N(C)Cc1cc2ccccc2s1	CHRM5 antagonist 33, M4 antag 34
COc1cccc(/C=C2\C(=O)C(=O)c3ccccc32)c1	M4 antag 31.0
Cc1c(NC(=O)Nc2cccc(Cl)c2)c(=O)n(-c2ccccc2)n1C	none
COc1ccc(C2=NS(=O)(=O)N(C)C(C(=O)N3CCC(C(N)=O)CC3)=C2)cc1	M4 antag 33.9
COc1ccc(C(C)=O)cc1CSc1nc2cc(C(=O)O)ccc2c(=O)n1Cc1ccccc1	M4 antag 28.4
C/C(=N/OC(=O)c1c(-c2c(Cl)cccc2Cl)noc1C)c1cnccn1	none
Cc1ccc(S(=O)c2ccc([N+](=O)[O-])c3nonc23)cc1 (centres undefined)	CHRM5 agonist 40
CCOC(=O)N1CCN(C(=O)c2ccc3c(=O)n(CCC4=CCCCC4)c(=O)[nH]c3c2)CC1	M4 antag 39
CC1Cc2ccccc2N1S(=O)(=O)c1cccc(C(=O)NCc2ccco2)c1 (centres undefined)	none
Cc1cccc2c1N(CCCOc1ccccc1)C(=O)C2=O	CHRM5 agonist 27
Nc1nc(NCC2CCCO2)nc(Nc2cccc(Cl)c2)c1[N+](=O)[O-] (centres undefined)	none
CC1CCN(C(=O)Cn2cc(C#N)c3ccccc32)CC1	M4 antag 27
Cc1noc(NS(=O)(=O)c2ccc(NC(=O)c3ccc(N4C(=O)c5ccccc5C4=O)cc3)cc2)c1C	CHRM5 PAM 19
O=C1C(SCCO)=C(SCCO)C(=O)c2ccccc21	CHRM5 antagonist 38, M4 antag 61
COc1ccc(NC(=O)c2cccc(N3C(=O)C4CCC(C)CC4C3=O)c2)c(OC)c1 (centres undefined)	none
N#CC1=C(N)C(C#N)(C#N)[C@H](c2ccncc2)[C@H]2CN(C(=O)OCc3ccccc3)CC=C12	M4 PAM 35
N#Cc1ccc(OCC(=O)N/N=C2\CCc3ccccc32)cc1	CHRM5 PAM 18.4
CC1CCC(C(C)C)C(OC(=O)C[n+]2cc(-c3ccc(Cl)cc3)n3c2CCCCC3)C1 (centres undefined)	CHRM5 antagonist 75
Cc1nn(CCC#N)c(N)c1C1(O)C(=O)Nc2c(Cl)cc(Cl)cc21 (centres undefined)	none
CCOC(=O)c1c(NC(=O)CSc2nnc(-c3ccco3)o2)sc(C(C)=O)c1C	none
O=S(=O)(Nc1ccc(N2CCOCC2)cc1)c1cc(Cl)ccc1Cl	CHRM5 PAM 18
CCc1ccc(N2CC(O)(c3cccs3)[N+]3=C2SCCC3)cc1 (centres undefined)	CHRM5 antagonist 33
COc1ccc(CN(C(=O)CSc2nnc(-c3ccc(F)cc3)o2)c2ccc(F)cc2)cc1	none
O=C(Nc1ccc(F)c(Cl)c1)Nc1csc2ccccc12	CHRM5 antagonist 34.3
COCCCNC(=O)C1CCC(CNS(=O)(=O)c2ccc3c(c2)CC(C)N3C(=O)C2CC2)CC1 (centres undefined)	none
CN(CC#CC(O)(c1ccccc1)c1ccccc1)C(C)(C)C	CHRM5 antagonist 77, M4 antag 92
CCCNC(=O)CN(c1ccccc1)S(=O)(=O)c1ccc(OC)c(OC)c1	none
CCOC(=O)CC(=O)Nc1ccccc1C(=O)O	M4 PAM 25.1
Cc1ccc(SCC(=O)OCC(=O)N(C)CC(=O)Nc2ccc(F)cc2)cc1C	CHRM5 agonist 50, M4 ag 52
CC1=C(C(=O)N2CCCCCC2)CC(CC(=O)NCCN2CCOCC2)C(=O)N1Cc1ccc(F)cc1 (centres undefined)	none
O=C(NCCC1=CCCCC1)C(=O)NCc1ccncc1	M4 PAM 21.4
Cc1ccc(NC(=O)CCS(=O)(=O)c2cccc3nonc23)c(Br)c1	none
Cc1cccc(N2CCN(CC(=O)Nc3ccc(S(=O)(=O)N4CCOCC4)cc3)CC2)c1C	CHRM5 antagonist 34
O=C(C[n+]1cc(-c2ccccc2)n2c1CCCCC2)c1ccc(Cl)cc1	none
COc1ccc(-n2cc(CNCc3cccnc3)c(-c3cccc(F)c3)n2)cc1	none
Cc1ccc2c(c1)cc1c(=O)n(CC(=O)N(C)c3ccccc3)nc(C)n12	M4 PAM 16
CCCCOc1ccc(Br)cc1/C(C)=N/NC1=NCCN1	M4 antag 35
Cc1ccc(C)n1-c1ccc(C(=O)NN)cc1	CHRM5 PAM 21
COCCNC(=O)C1CCCN(Cc2ccccc2F)CC1 (centres undefined)	none
Cc1cccc2c1N(CCCOc1ccc(C(C)(C)C)cc1)C(=O)C2=O	none
CCCCn1cnc2c1c(=O)[nH]c(=O)n2CCCC	CHRM5 PAM 19.0
COc1cc2c(cc1OC)-c1cc(OCCN3CCOCC3)nc(=O)n1CC2	CHRM5 PAM 25
NC(=O)c1c(NC(=O)Cn2cnc([N+](=O)[O-])n2)sc2c1CCCC2	M4 antag 28
COc1cccc(C2=NOC(C(=O)N3CCOCC3)C2)c1 (centres undefined)	M4 PAM 29

Source: PubChem
